From PubChem
The list is not random: actives were taken first. Their share in the collection is about 12%.
ROMK primary: modulates human ROMK potassium channel activity; 130,000 tested, 2% active; Tet-inducible ROMK, thallium flux fluorescence; actives lie on both sides; P48048; B-score at 10 µM;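 active = signal ratio slope over the read window, or its plate-corrected B-score, at least 3 SD from the plate mean, either direction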;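 also: B-score of the F/F0 ratio slope over 7 to 12 s after thallium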
Target sequence (P48048 whole entry, looked up): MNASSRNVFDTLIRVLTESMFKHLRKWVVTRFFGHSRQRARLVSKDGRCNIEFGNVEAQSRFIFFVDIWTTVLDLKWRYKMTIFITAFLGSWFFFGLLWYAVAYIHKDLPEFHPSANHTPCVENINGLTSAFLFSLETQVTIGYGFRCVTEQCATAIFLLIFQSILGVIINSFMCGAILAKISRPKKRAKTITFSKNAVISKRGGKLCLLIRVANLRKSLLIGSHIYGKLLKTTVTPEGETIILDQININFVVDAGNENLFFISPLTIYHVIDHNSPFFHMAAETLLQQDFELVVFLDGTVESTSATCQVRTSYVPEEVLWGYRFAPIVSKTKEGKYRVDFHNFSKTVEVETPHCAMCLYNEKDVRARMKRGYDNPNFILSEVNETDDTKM
L major viab: reduces viability of Leishmania major promastigotes; inhibition, % at 10 µM; resazurin fluorescence viability; 200,000 tested, 9% active; in the data active = inhibition above about 50%;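 also: promastigotes grown with compound for 44 hours at 28 °C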
Diaph act CS: activates diaphorase or chemically reduces, flagging diaphorase assay artifacts; Diaphorase/resazurin coupled assay, resorufin fluorescence, 16 min; hits give high values; 1 = vehicle wells, 0 = NADH-free wells; activation factor at 20 µM; 190,000 tested, 0.005% active;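 active = diaphorase activity raised at least twofold by the compound at 20 µM; inactive = activation factor below 2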
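Assay system: bacterial diaphorase enzyme (C. kluyveri) / Input: enzyme 0.07 U/mL final / Medium: 50 mM HEPES pH 7.4 with 4.542 mM MgCl2, 0.005% Tween 20 / Doses: single compound dose of 20 µM, 1% DMSO final / Incubation: 16 min enzyme reaction, ambient temperature / Signal: fluorescence, excitation 544 nm and emission 590 nm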
WT yeast gro inh: growth inhibition of WT yeast, mitochondrial fusion screen. AID 1362. 190,000 tested, 2.1% active. mitochondrial fusion phenotypic screen, WT strain. inhibition, % at 10 µM; in the data active = inhibition above about 58%; tested in S. cerevisiae
Diaphorase inh: counter-screen for diaphorase-based assays: diaphorase inhibitors and chemical oxidizers. diaphorase resazurin-to-resorufin fluorescence, NADH, 16 min; bacterial (C. kluyveri) enzyme, not human. inhibition, % at 20 µM. 190,000 tested, 0.69% active;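 active = primary screen inhibition at 20 µM above a set limit, cut at about 50% in these data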;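 also: plate controls were DMSO with full reaction for no effect and wells lacking NADH for full effect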
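System: Bacterial diaphorase enzyme (C. kluyveri) | Incubation: 16-min room-temperature incubation before reading | Benchmarks: No-NADH positive control and DMSO neutral control | Measured by: Resorufin fluorescence 544/590 nm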
KCC2 mod: modulates chloride dependent transport by human KCC2; Q9H2X9; KCC2 cells, thallium flux FluoZin-2 fluorescence; B-score of Tl+ flux slope (higher = more flux/activation; lower = inhibition) at 10 µM; 190,000 tested, 2.2% active; AID 1456;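 active = thallium flux slope and its plate-corrected score both differing from the plate sample mean at a set confidence after two filtering rounds, in either direction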;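 also: slope of fluorescence scaled to starting intensity during 10 to 20 s after thallium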
KCC2 sec1: confirmation of human KCC2 transport modulators; HEK293-KCC2, thallium flux, FluoZin2 fluorescence; hits give high values; shares compounds with KCC2 mod; 3,700 tested, 15% active; normalised thallium flux (F/F0 slope) at 10 µM;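 active = thallium flux slope above the same plate's solvent-only control mean plus 3 SD; inconclusive = the two replicate wells disagree; inactive = no significant difference from solvent-only control wells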
KCC2 bumet counter: bumetanide-insensitive thallium flux in KCC2 cells with ouabain, counter-screen. 3,700 tested, 49% active. normalized thallium flux at 10 µM. shares compounds with KCC2 mod. HEK293-KCC2 + bumetanide/ouabain, thallium flux FluoZin2; hits give high values;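 active = thallium entry rate above the same plate's blocked-transporter control wells by more than 3 SD; inconclusive = the two repeat wells disagree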;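 also: raw slope of fluorescence over initial fluorescence between 10 and 20 s after thallium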
KCC2 secondary2: KCC2 (human) modulation, second secondary assay | shares compounds with KCC2 mod | HEK293-KCC2, thallium flux FluoZin2 fluorescence; actives lie on both sides; F/F0 rise rate, 10–20 s post-thallium | normalized thallium flux at 10 µM | 3,700 tested, 23% active | AID 1715;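 active = thallium flux slope more than 3 SD above or below the plate's solvent-only control mean, mostly below; inconclusive = the two repeat wells disagreed; inactive = no significant shift from solvent-only controls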;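 also: raw slope with 0.1% DMSO as baseline and bumetanide as block control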
HEK293 Tl flux: parental HEK flux effect, counter-screen | shares compounds with KCC2 mod | HEK293 parental cells, thallium flux FluoZin2, ouabain; baseline-ratio fluorescence slope, 10–20 s after thallium | thallium flux rate (normalised fluorescence) at 10 µM | 3,700 tested, 46% active;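 active = thallium flux rate significantly above the same plate's solvent-only control wells, beyond their mean plus 3 SD; inconclusive = the two replicate wells gave conflicting results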
KCC2 retest ouab: confirmation of human KCC2 modulators with ouabain | shares compounds with KCC2 mod | HEK293-KCC2, thallium flux FluoZin2 fluorescence; bidirectional: low = inhibitor, high = activator | raw Tl+ flux slope (below DMSO = inhibition, above = activation) at 10 µM | 3,700 tested, 48% active;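 active = thallium flux slope beyond 3 SD from same-plate DMSO control mean in most replicates, usually higher, sometimes lower; inconclusive = repeat tests gave conflicting results; inactive = no significant difference from controls in most replicates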;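 also: slope of initial-normalized fluorescence between seconds 10 and 20 after thallium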
HEK counter2: parental HEK flux effect, counter-screen 2; shares compounds with KCC2 mod; HEK293 parental, thallium flux FluoZin-2 fluorescence slope; 3,700 tested, 33% active; AID 1718; thallium flux slope at 10 µM;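 active = thallium flux slope above the same plate's solvent-control mean plus 3 SD in both duplicate wells; inconclusive = duplicate wells that disagreed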;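 also: run without ouabain in cells lacking the KCC2 cotransporter; slope of fluorescence scaled to its starting value between 10 and 20 s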
Active calls of the source: *; ? = inconclusive; . = no result given.

SMILES	ROMK primary	L major viab	Diaph act CS	WT yeast gro inh	Diaphorase inh	KCC2 mod	KCC2 sec1	KCC2 bumet counter	KCC2 secondary2	HEK293 Tl flux	KCC2 retest ouab	HEK counter2
COc1ccccc1/C=C/C=N/NC(=O)c1cc(-c2ccc(C)o2)[nH]n1	.	.	.	.	.	-2.9	.	.	.	.	.	.
O=c1oc2ccccc2c(Nc2cc3ccccc3cc2O)c1[N+](=O)[O-]	1.7	19	0.5	18	46	-4.3*	0.0065	0.0046	?	0.0065	0.016*	0.0083*
CCCn1nnc(NC(=S)NC(=O)c2ccc(-c3ccc(Br)cc3)o2)n1	.	.	.	.	.	19*	?	0.015*	0.028	0.015*	0.057*	0.011
Cc1ccc(N2C(=O)C3Sc4[nH]c(=O)sc4C(c4ccccc4)C3C2=O)cc1 (centres undefined)	.	-6	0.8	-7	24	-10*	0.0074	0.011*	0.023*	0.01*	0.0098*	0.011
CCc1c(C)c(C#N)c2nc3ccccc3n2c1NCCN(C)C	-0.12	22	0.9	41	7	-0.5	.	.	.	.	.	.
Cn1c(CC(=O)Nc2ccc(Cl)c(Cl)c2)nnc1SCC(=O)NCc1ccccc1	0.066	-7	1.2	-9	-20	0.44	.	.	.	.	.	.
O=C(CSc1nnc(-c2ccccc2O)o1)N1CCc2ccccc2C1	-1.1	-3	0.8	-2	19	-1.1	.	.	.	.	.	.
Cc1ccc(-n2c(SCC3CCCCO3)nnc2-c2ccco2)cc1 (centres undefined)	.	2	0.8	4	17	-1.9	.	.	.	.	.	.
O=C(c1ccc(S(=O)(=O)Cc2ccccc2F)c([N+](=O)[O-])c1)N1CCCCCC1	-0.76	15	0.9	-11	7	-0.13	.	.	.	.	.	.
CC1CCCCC12NC(=O)N(CC(=O)NC(=O)Nc1ccc3c(c1)OCCO3)C2=O (centres undefined)	0.62	0	0.9	-5	5	-0.14	.	.	.	.	.	.
N#CCCn1cc(C(=O)Nc2ccc([N+](=O)[O-])cc2)c(-c2cc3ccccc3o2)n1	-0.44	2	0.9	-6	9	-1.5	.	.	.	.	.	.
Fc1ccc(N2CCN(C(=S)NCC3CCCO3)CC2)cc1 (centres undefined)	-0.8	-4	1	-26	0	-2.6*	0.0067	0.0059	0.028	0.0063	?	0.0094
CS/C(N)=N/C(=S)Nc1cccc(Cl)c1	.	.	.	.	.	7.5*	0.01	0.018*	0.034	?	0.023	?
CC1CCc2nc(NC(=O)C3CC3)sc2C1 (centres undefined)	0.5	22	1	16	-2	0.65	.	.	.	.	.	.
O=C(NC(c1ccccc1)c1ccccn1)c1cccc([N+](=O)[O-])c1 (centres undefined)	0.44	10	1	8	4	0.026	.	.	.	.	.	.
O=C1C2Sc3[nH]c(=O)sc3C(c3ccccc3)C2C(=O)N1c1ccc(Cl)cc1 (centres undefined)	.	-10	0.7	5	28	-9.8*	0.0066	0.013*	0.024*	0.01*	0.011*	0.011
N#C/C(=C/c1ccc(N2CCCCCC2)o1)c1ccc(F)cc1	.	27	.	16	.	.	0.015	?	0.028	?	0.013*	0.0094
c1ccc(OCc2nn3c(C4CCCCC4)nnc3s2)cc1	-1.5	-6	0.8	13	18	-3.6*	0.014	0.0035	0.024*	?	0.013*	0.0093
CC(C)C[C@H](NC(=O)c1nc[nH]c1C(=O)N1CCN(C(=O)OC(C)(C)C)CC1)C(=O)OCc1ccccc1	.	37	0.6	-8	36	-0.44	.	.	.	.	.	.
CCOc1cc(CNn2nnnc2N)cc(Cl)c1OCC(=O)NC(C)(C)C	.	3	0.9	-1	9	-0.029	0.006	0.0042	0.029	0.0077	0.017	0.01
CCOCCCNC(=O)/C(C#N)=C/c1cc(Br)c(O)c(Br)c1	.	.	.	.	.	-4*	0.0073	0.004	0.029	0.0069	0.017	0.0096
C/C(=N/NC(=S)Nc1cccc(C)c1)c1cccc([N+](=O)[O-])c1	-1.1	-6	1	56	-4	30*	0.0087	0.037*	?	0.037*	0.036*	0.027*
O=C(NC(=S)N1CCc2ccccc21)c1ccc(Br)o1	.	1	0.8	68	16	65*	0.063*	0.086*	0.09*	0.098*	0.09*	0.11*
CCOCCCNC(=O)C(c1ccc(C)cc1)N(Cc1cccs1)C(=O)c1ccccc1O (centres undefined)	-0.048	5	1	0	-2	0.023	.	.	.	.	.	.
O=C(O)CCn1c(-c2ccccc2)cc2ccccc21	0.69	1	0.9	-20	8	-6.4*	0.0066	0.007	0.028	0.007	0.013*	0.0096
SMILES	ROMK primary	L major viab	Diaph act CS	WT yeast gro inh	Diaphorase inh	KCC2 mod	KCC2 sec1	KCC2 bumet counter	KCC2 secondary2	HEK293 Tl flux	KCC2 retest ouab	HEK counter2
C(=C\c1ccccc1)/CSc1nnc(-c2ccccc2)n1Cc1ccco1	.	85*	0.9	5	9	-2.9	0.016	?	0.023*	0.0042*	0.013*	0.0074*
O=C1Cc2ccccc2C(=O)N1CCc1ccccc1	.	-4	0.9	15	15	.	0.0067	0.0047	0.028	0.0074	0.018	0.011
CC(=O)c1cccc(NC(=S)NC(=O)c2ccccc2Cl)c1	.	-1	0.9	7	14	5.4*	0.008	0.026*	0.034	0.017*	0.028*	0.013*
CCC1=C(OC(=O)N(CC)CC)N2C(=O)OC(=NCC3CC3)[C@]2(Cc2ccccc2)[C@H]2C1=CC[C@H]1C(=O)NC(=O)[C@H]12	.	.	.	.	.	-0.5	.	.	.	.	.	.
COc1cccc(C(=O)O/N=C(\N)c2ccncc2)c1	.	2	0.9	29	6	-0.15	.	.	.	.	.	.
COc1ccc(NC(=O)NCCCN2CCCCC2C)cc1 (centres undefined)	-0.024	-3	0.9	2	12	.	0.0049	0.005	0.029	0.007	0.019	0.011
CCc1ccc(OCCNC(=O)c2cc(SC)ccc2Cl)cc1	0.067	-6	0.8	17	21	-6.3*	0.0067	0.0053	0.025*	0.0071	?	0.011
S=C(NC1CCCCC1)N1CCN(Cc2ccccc2)CC1	-0.84	2	0.9	-2	8	-2	.	.	.	.	.	.
